Assay results reported in ChEMBL document CHEMBL4376883, “Discovery and Optimization of Small Molecules Targeting the Protein-Protein Interaction of Heat Shock Protein 90 (Hsp90) and Cell Division Cycle 37 as Orally Active Inhibitors for the Treatment of Colorectal Cancer” (J Med Chem, 2020).
Calls of active or inactive are those of the source. No cut-off for these calls is given here.

Experiments:
[1] = Toxicity in human HCT116 cells xenografted BALB/c mouse assessed as body weight loss at 40 to 80 mg/kg, po administered once daily for 21 days measured at 3 days interval during compound dosing; type: organism-based; settings: in vivo
Summary of the method: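 BALB/c nude mice (6 weeks old) carried flank HCT116 xenografts (1×10^7 cells with Matrigel, 3:1). Dosing started at mean tumor volume 125 mm³: oral 40 or 80 mg/kg daily for 21 days, vehicle 0.9% saline with 5% DMSO. Body weight was recorded every 3 days; n = 6.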

[2] = Toxicity in human HCT116 cells xenografted BALB/c mouse assessed as effect on liver at 40 to 80 mg/kg, po administered once daily for 21 days measured post-last dose by H and E staining-based imaging analysis; type: organism-based; settings: in vivo, 504 h
Summary of the method: (§1)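 Same xenograft model in BALB/c nude mice with oral daily dosing at 40 or 80 mg/kg in 5% DMSO/saline for 21 days. After sacrifice, organs were fixed in 4% formaldehyde, paraffin-embedded, sectioned at 4 μm and H&E-stained for light-microscopy imaging.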

[3] = Toxicity in human HCT116 cells xenografted BALB/c mouse assessed as effect on kidney at 40 to 80 mg/kg, po administered once daily for 21 days measured post-last dose by H and E staining-based imaging analysis; type: organism-based; settings: in vivo, 504 h; summary of the method: as §1
[4] = Toxicity in human HCT116 cells xenografted BALB/c mouse assessed as effect on lung at 40 to 80 mg/kg, po administered once daily for 21 days measured post-last dose by H and E staining-based imaging analysis; type: organism-based; settings: in vivo, 504 h; summary of the method: as §1
[5] = Toxicity in human HCT116 cells xenografted BALB/c mouse assessed as effect on spleen at 40 to 80 mg/kg, po administered once daily for 21 days measured post-last dose by H and E staining-based imaging analysis; type: organism-based; settings: in vivo, 504 h; summary of the method: as §1
[6] = Toxicity in human HCT116 cells xenografted BALB/c mouse assessed as effect on heart at 40 to 80 mg/kg, po administered once daily for 21 days measured post-last dose by H and E staining-based imaging analysis; type: organism-based; settings: in vivo, 504 h; summary of the method: as §1
[7] = molecular target: Heat shock protein HSP 90-alpha (Homo sapiens, UniProt P07900); assay: Binding affinity to recombinant human full-length HSP90alpha by surface plasmon resonance analysis
[8] = molecular target: T1, Heat shock protein HSP90 (Homo sapiens, UniProt P07900+P08238); assay: Inhibition of recombinant full-length HSP90 ATPase activity N-terminal domain (9 to 236 residues) (unknown origin) expressed in Escherichia coli BL21 (DE3) measured after 1 hr by ADP hunter plus assay
[9] = molecular target: T2, Heat shock protein HSP 90-beta/Hsp90 co-chaperone Cdc37 (Homo sapiens) (UniProt P08238+Q16543); assay: Inhibition of HSP90-CDC37 protein-protein interaction in human HCT116 cells up to 1 uM measured after 12 hrs by coimmunoprecipitation-based Western blot assay; type: cell-based
Summary of the method: (§2)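 HCT116 cells grown to ~90% confluence in 10 cm dishes, exposed to compound or DMSO for 12 h, then washed with ice-cold PBS and lysed in RIPA buffer (50 mM Tris, 150 mM NaCl, 1% NP-40, protease inhibitors, pH 7.4) for 1 h on ice. Hsp90 was immunoprecipitated with protein A/G magnetic beads over 3 h. Western blots probed Hsp90, Cdc37 and CDK4.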

[10] = molecular target: T2, Heat shock protein HSP 90-beta/Hsp90 co-chaperone Cdc37 (Homo sapiens); assay: Inhibition of His-tagged HSP90/GST-tagged Cdc37 (unknown origin) protein-protein interaction at 100 uM measured after 1 hr by HTRF assay relative to control; type: protein-complex assay
Summary of the method: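 His-Hsp90 and GST-Cdc37 were premixed at a final 80 nM in PBS with 200 mM KF, pH 7.4. Compound was added and the mix incubated 1 h at 37 °C, then read by HTRF. Inhibition rate was taken at 100 μM compound.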

[11] = tested on: Mus musculus; assay: In vivo inhibition of HSP90-CDC37 protein-protein interaction in human HCT116 cells xenografted BALB/c mouse assessed as reduction in CDK4 level at 40 mg/kg, po administered once daily for 21 days measured post-last dose by immunohistochemical analysis; type: functional, organism-based
Summary of the method: (§3)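 Tumours from the 21-day daily oral xenograft study (40 or 80 mg/kg) were formalin-fixed and cut into 4 µm paraffin sections. Peroxidase quenched with 3% H₂O₂; antigen retrieval by boiling in 10 mM citrate, pH 6.0. Blocked with 3% BSA; anti-CDK4 at 4 °C overnight; secondary 20 min at 37 °C. DAB detection, haematoxylin counterstain, viewed at 200×.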

[12] = molecular target: T1, Heat shock protein HSP90; assay: Binding affinity to recombinant […] HSP90 N-terminal domain (9 to 236 residues) (unknown origin) expressed in Escherichia coli BL21 (DE3) at 100 uM by STD NMR spectra analysis
Summary of the method: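 STD NMR: 100 µM compound with 5 µM Hsp90 in 20 mM sodium phosphate, 150 mM NaCl, 5% DMSO, pH 7.4. Three independent experiments.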

[13] = tested on: HCT-116; assay: Antitumor activity against human HCT116 cells xenografted in BALB/c mouse assessed as tumor growth inhibition at 40 mg/kg, po administered once daily for 21 days; type: functional, organism-based
Summary of the method: (§4)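 1×10^7 HCT116 cells mixed 3:1 with Matrigel were injected into the flanks of 6-week-old BALB/c nude mice, which were randomised into groups. Dosing started at mean tumour volume 125 mm³: daily oral gavage for 21 days in 0.9% saline with 5% DMSO at 40 or 80 mg/kg. Tumour volume measured daily by calipers (length×width²/2); n = 6. Tumours fixed in 4% formaldehyde, paraffin-embedded, 4 µm H&E sections.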

[14] = tested on: HCT-116; assay: Antitumor activity against human HCT116 cells xenografted in BALB/c mouse assessed as reduction in tumor cells at 40 mg/kg, po administered once daily for 21 days measured post-last dose by H and E staining-based imaging analysis; type: functional, organism-based; summary of the method: as §4
[15] = tested on: Mus musculus; assay: In vivo inhibition of HSP90-CDC37 protein-protein interaction in human HCT116 cells xenografted BALB/c mouse assessed as reduction in CDK4 level at 80 mg/kg, po administered once daily for 21 days measured post-last dose by immunohistochemical analysis; type: functional, organism-based; summary of the method: as §3
[16] = tested on: HCT-116; assay: Antitumor activity against human HCT116 cells xenografted in BALB/c mouse assessed as reduction in tumor cells at 80 mg/kg, po administered once daily for 21 days measured post-last dose by H and E staining-based imaging analysis; type: functional, organism-based; summary of the method: as §4
[17] = molecular target: T1, Heat shock protein HSP90; assay: Binding affinity to recombinant full-length 15N-labelled HSP90 N-terminal domain (9 to 236 residues) (unknown origin) expressed in Escherichia coli BL21 (DE3) at 250 to 500 uM by 15N 1H HSQC spectra analysis
[18] = molecular target: T1, Heat shock protein HSP90; assay: Binding affinity to recombinant […] HSP90 N-terminal domain (9 to 236 residues) (unknown origin) expressed in Escherichia coli BL21 (DE3) assessed as change in melting temperature by SYPRO dye based thermal shift assay
Summary of the method: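 Hsp90 N-terminal domain (10 µM) mixed with compound at 200, 100, 50 or 10 µM in 1× PBS, pH 8.0, with 6× SYPRO Orange. Heated from room temperature to 99 °C at 1 °C/min; fluorescence read at 492 nm excitation and 610 nm emission.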

[19] = molecular target: T1, Heat shock protein HSP90; assay: Binding affinity to recombinant […] HSP90 N-terminal domain (9 to 236 residues) (unknown origin) expressed in Escherichia coli BL21 (DE3) at 200 uM by NMR spectra analysis
[20] = tested on: Mus musculus; assay: In vivo inhibition of HSP90-CDC37 protein-protein interaction in human HCT116 cells xenografted BALB/c mouse assessed as reduction in CDK4 level at 40 to 80 mg/kg, po administered once daily for 21 days measured post-last dose by immunohistochemical analysis; type: functional, organism-based; summary of the method: as §3
[21] = tested on: Heat shock protein HSP 90-alpha (Homo sapiens), P07900 [E47A]; assay: Binding affinity to recombinant […] HSP90 E47A mutant N-terminal domain (9 to 236 residues) (unknown origin) expressed in Escherichia coli BL21 (DE3) at 200 uM by NMR spectra analysis
[22] = tested on: Heat shock protein HSP 90-alpha (Homo sapiens), P07900 [Q133A]; assay: Binding affinity to recombinant […] HSP90 Q133A mutant N-terminal domain (9 to 236 residues) (unknown origin) expressed in Escherichia coli BL21 (DE3) at 200 uM by NMR spectra analysis
[23] = tested on: HCT-116; assay: Antitumor activity against human HCT116 cells xenografted in BALB/c mouse assessed as reduction in tumor cells at 40 to 80 mg/kg, po administered once daily for 21 days measured post-last dose by H and E staining-based imaging analysis; type: functional, organism-based; summary of the method: as §4
[24] = tested on: HCT-116; assay: Antitumor activity against human HCT116 cells xenografted in po dosed BALB/c mouse assessed as tumor growth inhibition administered once daily for 21 days; type: functional, organism-based; summary of the method: as §4
[25] = tested on: Heat shock protein HSP 90-alpha (Homo sapiens), P07900 [R46A]; assay: Binding affinity to recombinant […] HSP90 R46A mutant N-terminal domain (9 to 236 residues) (unknown origin) expressed in Escherichia coli BL21 (DE3) at 200 uM by NMR spectra analysis
[26] = molecular target: T1, Heat shock protein HSP90; assay: Binding affinity to HSP90 in human HCT116 cells assessed as change in melting temperature measured after 12 hrs by CETSA; type: cell-based
Summary of the method: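 HCT116 cells near 90% confluence were treated 12 h with 20 µM compound or DMSO, then washed and resuspended in PBS. Aliquots heated 3 min at 37–75 °C, freeze-thawed three times in liquid nitrogen and centrifuged. Hsp90 detected by Western blot with β-actin reference; Tm taken from band grey levels. Three independent experiments.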

[27] = molecular target: T2, Heat shock protein HSP 90-beta/Hsp90 co-chaperone Cdc37 (Homo sapiens); assay: Inhibition of HSP90-CDC37 protein-protein interaction in human HCT116 cells assessed as reduction in CDK4 expression up to 10 uM measured after 12 hrs by coimmunoprecipitation-based Western blot assay; type: cell-based; summary of the method: as §2
[28] = molecular target: T2, Heat shock protein HSP 90-beta/Hsp90 co-chaperone Cdc37 (Homo sapiens); assay: Inhibition of HSP90-CDC37 protein-protein interaction in human HCT116 cells measured after 12 hrs by coimmunoprecipitation-based Western blot assay; type: cell-based; summary of the method: as §2

SMILES | Activity [1] | Activity [2] | Activity [3] | Activity [4] | Activity [5] | Activity [6] | inhibition [10] [%] | Activity [12] | ΔTm [18] [°C] | Activity [19] | other results
Cc1cc(C)c(S(=O)(=O)N(CC(=O)O)c2ccc(Nc3ccnc(N4CCCC4)n3)cc2)c(C)c1.[Cl-].[Na+] | Non-Toxic | Non-Toxic | Non-Toxic | Non-Toxic | Non-Toxic | Non-Toxic |  |  |  |  | 
Cc1cc(C)c(S(=O)(=O)N(CC(=O)O)c2ccc(Nc3ccnc(N4CCNCC4)n3)cc2)c(C)c1.Cl | Non-Toxic | Non-Toxic | Non-Toxic | Non-Toxic | Non-Toxic | Non-Toxic |  |  |  |  | 
Cc1cc(C)n(-c2nc(NN)nc(Nc3ccc(Cl)c(C(F)(F)F)c3)n2)n1 |  |  |  |  |  |  |  |  |  |  | Kd [7]: 4.98 µM
CC(C)c1cc(C(=O)N2Cc3ccc(CN4CCN(C)CC4)cc3C2)c(O)cc1O [ONALESPIB] |  |  |  |  |  |  |  |  |  |  | IC50 [8]: 0.15 µM; inhibition [9]: inactive
Cc1cc(C)c(S(=O)(=O)N(CC(=O)O)c2ccc(Nc3ccnc(N4CCCC4)n3)cc2)c(C)c1 |  |  |  |  |  |  | 72.6 | Active | 2.13 | Active | inhibition [11]: inactive; TGI [13]: inactive; Activity [14]: inactive; inhibition [15]: Active; Activity [16]: Active; Activity [17]: Active
Cc1cc(C)c(S(=O)(=O)N(CC(=O)O)c2ccc(Nc3ccnc(N4CCNCC4)n3)cc2)c(C)c1 |  |  |  |  |  |  | 97.4 | Active | 4.75 | Active | inhibition [20]: Active; Activity [21]: inactive; Activity [22]: Active; Activity [23]: Active; TGI [24]: Dose-dependent effect; Activity [25]: Active; ΔTm [26]: 6.39 °C; inhibition [27]: Active; inhibition [28]: Dose-dependent effect
